Experimental data taken from ChEMBL document CHEMBL1140164, “Isosorbide-2-carbamate esters: potent and selective butyrylcholinesterase inhibitors” (J Med Chem, 2008).
Calls of active or inactive are those of the source. The rule behind the calls is not given here.

What was measured:
Cholinesterase [1] = biological target: T1, Cholinesterase (Homo sapiens, UniProt P06276); test: Inhibition of human plasma BuchE at 100 uM by Ellman's method; assay type: cell-free
Method in brief: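 Ellman assay using human plasma (or purified plasma BuChE) in phosphate buffer pH 8.0 with DTNB (0.5 mM solution); 30 min enzyme–inhibitor preincubation, then BTCI (0.5 mM solution) added and rate read at 405 nm over 5 min. Percent inhibition determined at 100 µM inhibitor; triplicate.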

Acetylcholinesterase [2] = biological target: Acetylcholinesterase (Electrophorus electricus, UniProt O42275); test: Inhibition of electric eel AchE by Ellman's method
Acetylcholinesterase (Electrophorus electricus, UniProt O42275), sequence (O42275 whole entry): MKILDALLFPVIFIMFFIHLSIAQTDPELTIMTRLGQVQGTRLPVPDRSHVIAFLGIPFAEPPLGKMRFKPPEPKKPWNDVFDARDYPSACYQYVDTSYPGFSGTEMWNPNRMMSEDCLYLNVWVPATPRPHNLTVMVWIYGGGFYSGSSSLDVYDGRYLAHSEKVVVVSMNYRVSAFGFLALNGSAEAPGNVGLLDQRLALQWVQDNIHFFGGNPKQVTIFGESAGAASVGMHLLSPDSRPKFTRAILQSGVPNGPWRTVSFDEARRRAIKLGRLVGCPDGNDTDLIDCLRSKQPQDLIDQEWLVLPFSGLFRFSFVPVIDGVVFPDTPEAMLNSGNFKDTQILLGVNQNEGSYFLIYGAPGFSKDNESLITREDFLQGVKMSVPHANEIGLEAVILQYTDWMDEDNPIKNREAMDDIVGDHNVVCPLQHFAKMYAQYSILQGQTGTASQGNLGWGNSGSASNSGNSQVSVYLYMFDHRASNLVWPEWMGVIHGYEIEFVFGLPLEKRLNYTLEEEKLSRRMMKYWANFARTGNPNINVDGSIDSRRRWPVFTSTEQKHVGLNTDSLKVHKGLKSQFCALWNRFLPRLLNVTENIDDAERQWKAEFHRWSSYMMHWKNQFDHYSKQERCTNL

[3] = biological target: Acetylcholinesterase (Electrophorus electricus) (UniProt O42275); test: Inhibition of electric eel AchE at 100 uM by Ellman's method
Acetylcholinesterase (Electrophorus electricus), sequence (O42275 24-633 limits assumed): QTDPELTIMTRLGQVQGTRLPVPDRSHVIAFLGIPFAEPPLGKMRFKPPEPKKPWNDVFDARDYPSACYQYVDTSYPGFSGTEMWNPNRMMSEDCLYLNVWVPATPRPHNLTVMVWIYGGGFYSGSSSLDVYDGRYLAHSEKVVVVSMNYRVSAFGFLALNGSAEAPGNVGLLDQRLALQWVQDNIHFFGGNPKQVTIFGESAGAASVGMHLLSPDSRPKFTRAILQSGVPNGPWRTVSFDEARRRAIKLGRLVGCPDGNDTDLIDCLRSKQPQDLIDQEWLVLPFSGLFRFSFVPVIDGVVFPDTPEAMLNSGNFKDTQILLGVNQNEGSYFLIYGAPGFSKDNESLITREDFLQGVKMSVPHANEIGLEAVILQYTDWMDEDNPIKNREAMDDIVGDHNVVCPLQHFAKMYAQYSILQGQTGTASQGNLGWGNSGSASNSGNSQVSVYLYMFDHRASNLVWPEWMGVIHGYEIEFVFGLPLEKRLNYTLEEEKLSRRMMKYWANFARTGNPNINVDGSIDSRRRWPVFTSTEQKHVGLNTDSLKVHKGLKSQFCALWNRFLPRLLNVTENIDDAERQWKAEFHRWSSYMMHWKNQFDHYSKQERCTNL
Method in brief: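 Ellman assay with electric eel AChE and ATCI as substrate, phosphate buffer pH 8.0, DTNB (0.5 mM solution). Enzyme and inhibitor incubated 30 min before substrate addition; absorbance read at 405 nm over 5 min. […] Triplicate.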

[4] = Selectivity ratio of IC50 for electric eel AchE to IC50 for human plasma BuchE
Cholinesterase [5] = biological target: T1, Cholinesterase; test: Inhibition of human plasma BuchE by Ellman's method; assay type: cell-free
Homo sapiens = species on record: Homo sapiens; test: Selectivity ratio of IC50 for human erythrocyte AchE to IC50 for human plasma BuchE
Cholinesterase [6] = biological target: T1, Cholinesterase; test: Inhibition of human plasma BuchE using variable substrate levels by carbamylation assay; assay type: cell-free
Method in brief: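 Time-course carbamylation with purified human plasma BuChE (1.2 × 10^-3 mg/mL), fixed inhibitor concentration, substrate varied 0.5-10 mM; preincubation sampled at 0-60 min intervals, then DTNB 0.3 mM plus substrate added and read at 412 nm for 5 min. Data plotted as ln E/E_T versus time.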

Acetylcholinesterase [7] = biological target: Acetylcholinesterase (Homo sapiens, UniProt P22303); test: Inhibition of human erythrocyte AchE by Ellman's method
Acetylcholinesterase (Homo sapiens, UniProt P22303), sequence (P22303 whole entry): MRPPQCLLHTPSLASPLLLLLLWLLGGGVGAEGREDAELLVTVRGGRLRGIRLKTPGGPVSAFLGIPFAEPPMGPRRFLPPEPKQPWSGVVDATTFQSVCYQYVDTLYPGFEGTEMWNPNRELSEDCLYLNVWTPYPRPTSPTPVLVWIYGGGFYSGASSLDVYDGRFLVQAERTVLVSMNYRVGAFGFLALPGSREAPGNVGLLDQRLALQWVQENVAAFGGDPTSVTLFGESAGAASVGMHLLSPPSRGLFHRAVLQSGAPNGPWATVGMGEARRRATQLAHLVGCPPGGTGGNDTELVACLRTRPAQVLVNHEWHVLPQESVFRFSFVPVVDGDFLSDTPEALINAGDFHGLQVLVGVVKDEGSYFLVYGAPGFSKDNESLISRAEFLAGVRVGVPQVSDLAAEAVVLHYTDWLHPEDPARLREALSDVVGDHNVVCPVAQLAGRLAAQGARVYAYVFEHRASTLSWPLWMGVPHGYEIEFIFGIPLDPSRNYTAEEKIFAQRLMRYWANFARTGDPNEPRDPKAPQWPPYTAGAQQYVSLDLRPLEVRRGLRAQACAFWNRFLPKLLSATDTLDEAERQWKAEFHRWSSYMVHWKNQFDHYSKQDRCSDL

Cholinesterase [8] = biological target: T1, Cholinesterase; test: Inhibition of human plasma BuchE in presence of edrophonium by carbamylation assay; assay type: cell-free
Method in brief: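 Carbamylation time course with purified human plasma BuChE (1.2 × 10^-3 mg/mL) and inhibitor at 1 mM in the presence of 5 mM edrophonium; activity sampled over 60 min preincubation, measured with DTNB 0.3 mM and substrate at 412 nm for 5 min.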

Plasma = test: Stability in 50% human plasma assessed as drug hydrolysis at 10 to 100 uM by HPLC; assay type: ADME, cell-free
Method in brief: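 Pooled citrated human venous plasma diluted with pH 7.4 phosphate buffer to 50%, showing normal adult BuChE activity. Compound added in acetonitrile and incubated at 37 °C. Aliquots taken at intervals, quenched in 2% ZnSO4·7H2O in MeCN-H2O (1:1) plus acetonitrile, vortexed and centrifuged. Supernatant analysed by reversed-phase HPLC with a gradient of pH 2.5 phosphate buffer:acetonitrile, 50:50 to 20:80 over 20 min.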

Cholinesterase [9] = biological target: T1, Cholinesterase; test: Inhibition of human plasma BuchE after 60 mins by carbamylation assay; assay type: cell-free
Method in brief: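 Purified human plasma BuChE (1.2 × 10^-3 mg/mL) preincubated with inhibitor in buffer in a cuvette for up to 60 min, readings at 0, 5, 10, 20, 30, 40, 50, 60 min; DTNB 0.3 mM and substrate then added, reaction followed at 412 nm for 5 min.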

T1 sequence (P06276 whole entry): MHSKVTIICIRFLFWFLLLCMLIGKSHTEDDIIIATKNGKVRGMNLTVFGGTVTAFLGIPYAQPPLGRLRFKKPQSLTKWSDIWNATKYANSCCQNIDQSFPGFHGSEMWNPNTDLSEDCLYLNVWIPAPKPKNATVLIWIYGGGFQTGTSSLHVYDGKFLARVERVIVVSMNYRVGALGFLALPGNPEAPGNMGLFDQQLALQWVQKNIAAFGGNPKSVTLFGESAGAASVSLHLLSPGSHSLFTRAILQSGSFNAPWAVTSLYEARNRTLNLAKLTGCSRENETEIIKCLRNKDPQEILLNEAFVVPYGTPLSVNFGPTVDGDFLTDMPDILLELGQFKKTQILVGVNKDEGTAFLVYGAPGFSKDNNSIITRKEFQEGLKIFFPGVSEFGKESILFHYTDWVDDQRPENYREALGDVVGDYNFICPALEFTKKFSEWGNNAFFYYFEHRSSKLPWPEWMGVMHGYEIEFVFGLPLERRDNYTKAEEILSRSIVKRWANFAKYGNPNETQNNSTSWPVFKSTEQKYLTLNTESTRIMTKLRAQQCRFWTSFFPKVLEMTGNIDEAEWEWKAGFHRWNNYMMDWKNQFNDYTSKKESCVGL

Compound	inhibition (Cholinesterase [1]) [%]	IC50 (Acetylcholinesterase [2]) [µM]	inhibition [3] [%]	Ratio IC50 [4]	IC50 (Cholinesterase [5]) [µM]	also measured
O=C(NCc1ccccc1)O[C@H]1CO[C@H]2[C@@H]1OC[C@H]2OC(=O)c1cccc2ccccc12	99	37.6	86	1340	0.028	
CS(=O)(=O)OC(=O)O[C@@H]1CO[C@H]2[C@@H]1OC[C@@H]2OC(=O)NCc1ccccc1	9.8		3			
CNC(=O)O[C@H]1CO[C@H]2[C@@H]1OC[C@H]2OC(=O)c1ccccc1	93		54	150	0.669	
CC(=O)O[C@@H]1CO[C@H]2[C@@H]1OC[C@@H]2OC(=O)NCc1ccccc1	97		12	> 25	4.1	
O=C(NC1CCCCC1)O[C@H]1CO[C@H]2[C@@H]1OC[C@H]2O[N+](=O)[O-]	99		30	> 40	2.5	
CC(C)NP(=O)(NC(C)C)OP(=O)(NC(C)C)NC(C)C [TETRAISOPROPYL PYROPHOSPHORAMIDE]		2.5				
O=C(Nc1ccccc1Cl)O[C@H]1CO[C@H]2[C@@H]1OC[C@H]2O[N+](=O)[O-]	11		24			
O=C(NCc1ccccc1)O[C@H]1CO[C@H]2[C@@H]1OC[C@H]2O	95		15	> 27	3.7	
CCNC(=O)O[C@H]1CO[C@H]2[C@@H]1OC[C@H]2O[N+](=O)[O-]	73		1		3.9	
CCCCC(=O)O[C@@H]1CO[C@H]2[C@@H]1OC[C@@H]2OC(=O)NCc1ccccc1	95		4	> 142	0.7	
O=C(Nc1cccc(Cl)c1)O[C@H]1CO[C@H]2[C@@H]1OC[C@H]2O[N+](=O)[O-]	11		24			
O=C(Nc1ccc(Cl)c(Cl)c1)O[C@H]1CO[C@H]2[C@@H]1OC[C@H]2O[N+](=O)[O-]	28	9.9	78			
CCCCCCc1ccc(C(=O)O[C@@H]2CO[C@H]3[C@@H]2OC[C@@H]3OC(=O)NCc2ccccc2)cc1					2.8	
Cc1ccc(S(=O)(=O)C(=O)O[C@@H]2CO[C@H]3[C@@H]2OC[C@@H]3OC(=O)NCc2ccccc2)cc1	25		66			
O=C(NCc1ccccc1)O[C@H]1CO[C@H]2[C@@H]1OC[C@H]2OC(=O)c1ccccc1	99	273	21	63300	0.0043	Ratio IC50 (Homo sapiens): 51000; Activity (Cholinesterase [6]): Dose-dependent effect; IC50 (Acetylcholinesterase [7]): 221 µM; Activity (Cholinesterase [8]): inactive; Stability (Plasma): Stable
O=C(NCc1ccccc1)O[C@H]1CO[C@H]2[C@@H]1OC[C@H]2OC(=O)c1cccnc1	99		33	1750	0.057	
O=C(NCc1ccccc1)O[C@H]1CO[C@H]2[C@@H]1OC[C@H]2OC(=O)c1ccc(-c2ccccc2)cc1	99	51.6	89	4190	0.012	

Compound	inhibition (Cholinesterase [1]) [%]	IC50 (Acetylcholinesterase [2]) [µM]	inhibition [3] [%]	Ratio IC50 [4]	IC50 (Cholinesterase [5]) [µM]	also measured
CCC(C)NC(=O)O[C@H]1CO[C@H]2[C@@H]1OC[C@H]2OC(=O)c1ccccc1 (some centres not stated)	99		31	1390	0.072	
O=C(/C=C/c1ccc(O)cc1)O[C@@H]1CO[C@H]2[C@@H]1OC[C@@H]2OC(=O)NCc1ccccc1	100	60.4	81	821	0.073	
O=C(NCc1ccccc1)O[C@H]1CO[C@H]2[C@@H]1OC[C@H]2OC(=O)OS(=O)(=O)C(F)(F)F					0.359	
O=C(NCc1ccccc1)O[C@H]1CO[C@H]2[C@@H]1OC[C@H]2OC(=O)C1CCCC1	99	56.3	88	9380	0.006	
O=C(NCc1ccccc1)O[C@H]1CO[C@H]2[C@@H]1OC[C@H]2OC(=O)C1CC1	97		55	300	0.334	
CCCCNC(=O)O[C@H]1CO[C@H]2[C@@H]1OC[C@H]2O[N+](=O)[O-]	92	1440	32	1610	0.894	
CCCNC(=O)O[C@H]1CO[C@H]2[C@@H]1OC[C@H]2O[N+](=O)[O-]	93	1520	1	2380	0.639	
O=C(Nc1cccc(C(F)(F)F)c1)O[C@H]1CO[C@H]2[C@@H]1OC[C@H]2O[N+](=O)[O-]	10		12			
O=C(NCc1ccccc1)O[C@H]1CO[C@H]2[C@@H]1OC[C@H]2OC(=O)c1ccc2ccccc2c1	100	43.4	80	1370	0.032	
O=C(Nc1ccccc1)O[C@H]1CO[C@H]2[C@@H]1OC[C@H]2O[N+](=O)[O-]	37		23			
O=C(NCc1ccccc1)O[C@H]1CO[C@H]2[C@@H]1OC[C@H]2OC(=O)c1ccncc1	97		24		0.088	
C=CC[N+](C)(C)c1ccc(CCC(=O)CCc2ccc([N+](C)(C)CC=C)cc2)cc1		0.063				
CNC(=O)O[C@H]1CO[C@H]2[C@@H]1OC[C@H]2O[N+](=O)[O-]	82	17.2	67		5.1	
O=C(NCc1ccccc1)O[C@H]1CO[C@H]2[C@@H]1OC[C@H]2O[N+](=O)[O-]	96		35	> 2000	0.051	IC50 (Cholinesterase [9]): 0.0036 µM
O=C(Nc1ccc(Cl)c(Cl)c1)O[C@H]1CO[C@H]2[C@@H]1OC[C@H]2OC(=O)c1ccccc1	38		70			
CCC(=O)O[C@@H]1CO[C@H]2[C@@H]1OC[C@@H]2OC(=O)NCc1ccccc1	97		5	> 100	0.98	
O=C(/C=C/c1ccccc1)O[C@@H]1CO[C@H]2[C@@H]1OC[C@@H]2OC(=O)NCc1ccccc1	96	55.9	82	729	0.137	
